Measurements as given in ChEMBL document CHEMBL3046278, “Design, synthesis and antifungal/insecticidal evaluation of novel cinnamide derivatives” (2011).
≈ marks a conversion by molar mass, not a printed value.

system: Bursaphelenchus xylophilus; assay: Nematicidal activity against Bursaphelenchus xylophilus assessed as mortality after 48 hr; assay type: functional; details: read-out: LD50 (the source's name)

SMILES | LC50
CCc1ccc(/C(=C/C(=O)NCCc2ccccc2)c2ccnc(Cl)c2)cc1 | 174 µg/mL (≈ 445 µM)
Cc1ccc(/C(=C/C(=O)NCCc2ccccc2)c2ccnc(Cl)c2)cc1C | 315 µg/mL (≈ 805 µM)
COc1ccc(CCNC(=O)/C=C(/c2ccc(C)cc2)c2ccnc(Cl)c2)cc1OC | 178 µg/mL (≈ 409 µM)
CN(/C=C\c1ccccc1)C(=O)/C=C/c1ccccc1 [LANSIUMAMIDE B] | 6.36 µg/mL (≈ 24.2 µM)

system: Cytospora mali; assay: Antifungal activity against Valsa mali assessed as inhibition of mycelium growth at 50 ug/ml relative to control; assay type: functional; details: not given
Procedure, shortened: (§1)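 Mycelial growth inhibition on mycelial disks, compared with untreated control, using colony diameters: (control − treatment)/(control − disk diameter) × 100. Run twice, four replicates each.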

SMILES | inhibition at 50 µg/mL
CCc1ccc(/C(=C/C(=O)NCCc2ccc(O)cc2)c2ccnc(Cl)c2)cc1 | 24%
Cc1ccc(/C(=C/C(=O)NCCc2ccc(O)cc2)c2ccnc(Cl)c2)cc1C | -6.3%
CCc1ccc(/C(=C/C(=O)NCCc2ccccc2)c2ccnc(Cl)c2)cc1 | 20%
Cc1ccc(/C(=C/C(=O)NCCc2ccccc2)c2ccnc(Cl)c2)cc1C | 52%
COc1ccc(CCNC(=O)/C=C(/c2ccc(C)cc2)c2ccnc(Cl)c2)cc1OC | 42%

system: Bursaphelenchus xylophilus; assay: Nematicidal activity against Bursaphelenchus xylophilus assessed as mortality after 24 hr; assay type: functional; details: read-out: LD50 (the source's name)

SMILES | LC50
CCc1ccc(/C(=C/C(=O)NCCc2ccccc2)c2ccnc(Cl)c2)cc1 | 301 µg/mL (≈ 769 µM)
Cc1ccc(/C(=C/C(=O)NCCc2ccccc2)c2ccnc(Cl)c2)cc1C | 430 µg/mL (≈ 1100 µM)
COc1ccc(CCNC(=O)/C=C(/c2ccc(C)cc2)c2ccnc(Cl)c2)cc1OC | 305 µg/mL (≈ 699 µM)
CN(/C=C\c1ccccc1)C(=O)/C=C/c1ccccc1 [LANSIUMAMIDE B] | 8.38 µg/mL (≈ 31.8 µM)

system: Botrytis cinerea; assay: Antifungal activity against Botryotinia fuckeliana assessed as inhibition of mycelium growth at 50 ug/ml relative to control; assay type: functional; details: not given; procedure, shortened: as §1

SMILES | inhibition at 50 µg/mL
CCc1ccc(/C(=C/C(=O)NCCc2ccc(O)cc2)c2ccnc(Cl)c2)cc1 | 37%
Cc1ccc(/C(=C/C(=O)NCCc2ccc(O)cc2)c2ccnc(Cl)c2)cc1C | 54%
CCc1ccc(/C(=C/C(=O)NCCc2ccccc2)c2ccnc(Cl)c2)cc1 | 50%
Cc1ccc(/C(=C/C(=O)NCCc2ccccc2)c2ccnc(Cl)c2)cc1C | 67%
COc1ccc(CCNC(=O)/C=C(/c2ccc(C)cc2)c2ccnc(Cl)c2)cc1OC | 59%

system: Bursaphelenchus xylophilus; assay: Nematicidal activity against Bursaphelenchus xylophilus assessed as mortality after 72 hr; assay type: functional; details: read-out: LD50 (the source's name)

SMILES | LC50
CCc1ccc(/C(=C/C(=O)NCCc2ccccc2)c2ccnc(Cl)c2)cc1 | 114 µg/mL (≈ 291 µM)
Cc1ccc(/C(=C/C(=O)NCCc2ccccc2)c2ccnc(Cl)c2)cc1C | 252 µg/mL (≈ 646 µM)
COc1ccc(CCNC(=O)/C=C(/c2ccc(C)cc2)c2ccnc(Cl)c2)cc1OC | 126 µg/mL (≈ 289 µM)
CN(/C=C\c1ccccc1)C(=O)/C=C/c1ccccc1 [LANSIUMAMIDE B] | 5.38 µg/mL (≈ 20.4 µM)

system: Colletotrichum lindemuthianum; assay: Antifungal activity against Colletotrichum lindemuthianum assessed as inhibition of mycelium growth at 50 ug/ml relative to control; assay type: functional; details: not given; procedure, shortened: as §1

SMILES | inhibition at 50 µg/mL
CCc1ccc(/C(=C/C(=O)NCCc2ccc(O)cc2)c2ccnc(Cl)c2)cc1 | 24.6%
Cc1ccc(/C(=C/C(=O)NCCc2ccc(O)cc2)c2ccnc(Cl)c2)cc1C | 35.8%
CCc1ccc(/C(=C/C(=O)NCCc2ccccc2)c2ccnc(Cl)c2)cc1 | 34.3%
Cc1ccc(/C(=C/C(=O)NCCc2ccccc2)c2ccnc(Cl)c2)cc1C | 56%
COc1ccc(CCNC(=O)/C=C(/c2ccc(C)cc2)c2ccnc(Cl)c2)cc1OC | 55.2%

system: Bursaphelenchus xylophilus; assay: Nematicidal activity against Bursaphelenchus xylophilus assessed as mortality at 200 mg/L after 48 hr relative to control; assay type: functional; details: not given
Procedure, shortened: (§2)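 Compounds dissolved in acetone and diluted with distilled water to a 200 mg L-1 working solution. Distilled water served as blank, triplicate. Mortality counted at 24, 48 and 72 h, then corrected against the negative control with Abbott's formula.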

SMILES | Activity
CCc1ccc(/C(=C/C(=O)NCCc2ccc(O)cc2)c2ccnc(Cl)c2)cc1 | 33.6%
Cc1ccc(/C(=C/C(=O)NCCc2ccc(O)cc2)c2ccnc(Cl)c2)cc1C | 14.86%
CCc1ccc(/C(=C/C(=O)NCCc2ccccc2)c2ccnc(Cl)c2)cc1 | 26.29%
Cc1ccc(/C(=C/C(=O)NCCc2ccccc2)c2ccnc(Cl)c2)cc1C | 21.49%
COc1ccc(CCNC(=O)/C=C(/c2ccc(C)cc2)c2ccnc(Cl)c2)cc1OC | 38.45%
CN(/C=C\c1ccccc1)C(=O)/C=C/c1ccccc1 [LANSIUMAMIDE B] | 100%

system: Bursaphelenchus xylophilus; assay: Nematicidal activity against Bursaphelenchus xylophilus assessed as mortality at 200 mg/L after 24 hr relative to control; assay type: functional; details: not given; procedure, shortened: as §2

SMILES | Activity
CCc1ccc(/C(=C/C(=O)NCCc2ccc(O)cc2)c2ccnc(Cl)c2)cc1 | 14.73%
Cc1ccc(/C(=C/C(=O)NCCc2ccc(O)cc2)c2ccnc(Cl)c2)cc1C | 3.97%
CCc1ccc(/C(=C/C(=O)NCCc2ccccc2)c2ccnc(Cl)c2)cc1 | 17.95%
Cc1ccc(/C(=C/C(=O)NCCc2ccccc2)c2ccnc(Cl)c2)cc1C | 14.73%
COc1ccc(CCNC(=O)/C=C(/c2ccc(C)cc2)c2ccnc(Cl)c2)cc1OC | 13.29%
CN(/C=C\c1ccccc1)C(=O)/C=C/c1ccccc1 [LANSIUMAMIDE B] | 100%

system: Sclerotinia sclerotiorum; assay: Antifungal activity against Sclerotinia sclerotiorum assessed as inhibition of mycelium growth at 50 ug/ml relative to control; assay type: functional; details: not given; procedure, shortened: as §1

SMILES | inhibition at 50 µg/mL
CCc1ccc(/C(=C/C(=O)NCCc2ccc(O)cc2)c2ccnc(Cl)c2)cc1 | 17%
Cc1ccc(/C(=C/C(=O)NCCc2ccc(O)cc2)c2ccnc(Cl)c2)cc1C | 44%
CCc1ccc(/C(=C/C(=O)NCCc2ccccc2)c2ccnc(Cl)c2)cc1 | 44%
Cc1ccc(/C(=C/C(=O)NCCc2ccccc2)c2ccnc(Cl)c2)cc1C | 72%
COc1ccc(CCNC(=O)/C=C(/c2ccc(C)cc2)c2ccnc(Cl)c2)cc1OC | 42%

system: Phytophthora nicotianae; assay: Antifungal activity against Phytophthora parasitica assessed as inhibition of mycelium growth at 50 ug/ml relative to control; assay type: functional; details: not given; procedure, shortened: as §1

SMILES | inhibition at 50 µg/mL
CCc1ccc(/C(=C/C(=O)NCCc2ccc(O)cc2)c2ccnc(Cl)c2)cc1 | 28.2%
Cc1ccc(/C(=C/C(=O)NCCc2ccc(O)cc2)c2ccnc(Cl)c2)cc1C | -18.5%
CCc1ccc(/C(=C/C(=O)NCCc2ccccc2)c2ccnc(Cl)c2)cc1 | 26.8%
Cc1ccc(/C(=C/C(=O)NCCc2ccccc2)c2ccnc(Cl)c2)cc1C | 1.61%
COc1ccc(CCNC(=O)/C=C(/c2ccc(C)cc2)c2ccnc(Cl)c2)cc1OC | 0%

system: Bursaphelenchus xylophilus; assay: Nematicidal activity against Bursaphelenchus xylophilus assessed as mortality at 200 mg/L after 72 hr relative to control; assay type: functional; details: not given; procedure, shortened: as §2

SMILES | Activity
CCc1ccc(/C(=C/C(=O)NCCc2ccc(O)cc2)c2ccnc(Cl)c2)cc1 | 43.97%
Cc1ccc(/C(=C/C(=O)NCCc2ccc(O)cc2)c2ccnc(Cl)c2)cc1C | 23.99%
CCc1ccc(/C(=C/C(=O)NCCc2ccccc2)c2ccnc(Cl)c2)cc1 | 67.87%
Cc1ccc(/C(=C/C(=O)NCCc2ccccc2)c2ccnc(Cl)c2)cc1C | 45.15%
COc1ccc(CCNC(=O)/C=C(/c2ccc(C)cc2)c2ccnc(Cl)c2)cc1OC | 43.97%
CN(/C=C\c1ccccc1)C(=O)/C=C/c1ccccc1 [LANSIUMAMIDE B] | 100%

system: Rhizoctonia solani; assay: Antifungal activity against Rhizoctonia solani assessed as inhibition of mycelium growth at 50 ug/ml relative to control; assay type: functional; details: not given; procedure, shortened: as §1

SMILES | inhibition at 50 µg/mL
CCc1ccc(/C(=C/C(=O)NCCc2ccc(O)cc2)c2ccnc(Cl)c2)cc1 | 67.7%
Cc1ccc(/C(=C/C(=O)NCCc2ccc(O)cc2)c2ccnc(Cl)c2)cc1C | 91%
CCc1ccc(/C(=C/C(=O)NCCc2ccccc2)c2ccnc(Cl)c2)cc1 | 22.4%
Cc1ccc(/C(=C/C(=O)NCCc2ccccc2)c2ccnc(Cl)c2)cc1C | 76.8%
COc1ccc(CCNC(=O)/C=C(/c2ccc(C)cc2)c2ccnc(Cl)c2)cc1OC | 82.6%
